Measurements as given in ChEMBL document CHEMBL4052828, “Discovery of 4-((7H-Pyrrolo[2,3-d]pyrimidin-4-yl)amino)-N-(4-((4-methylpiperazin-1-yl)methyl)phenyl)-1H-pyrazole-3-carboxamide (FN-1501), an FLT3- and CDK-Kinase Inhibitor with Potentially High Efficiency against Acute Myelocytic Leukemia” (J Med Chem, 2018).
Activity calls are given as the source filed them. The rule behind the calls is not given here.

Columns and labels:
CDK2/Cyclin A1 = CDK2/Cyclin A1 (Homo sapiens, UniProt P24941); test: Inhibition of human CDK2/Cyclin A1 using histone H1 as substrate preincubated for 20 mins followed by [gamma-33P]-ATP addition measure after 120 mins by filter binding method; assay type: protein-complex assay
In short: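 Compound preincubated with kinase 20 min at room temperature. Filter-binding read-out, curve-fitted IC50; mean ± SD of three independent experiments.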

[1] = target: Cyclin-dependent kinase 4/cyclin D1 (Homo sapiens, UniProt P11802); test: Inhibition of human CDK4/Cyclin D1 using RB protein as substrate preincubated for 20 mins followed by [gamma-33P]-ATP addition measure after 120 mins by filter binding method; assay type: protein-complex assay
In short: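 Compound preincubated with kinase 20 min at room temperature. Reaction started with 10 μM [γ-33P]ATP and run 120 min at 25°C. Filter-binding read-out, curve-fitted IC50; mean ± SD of three independent experiments.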

RS4-11 = test: Growth inhibition of human RS4:11 cells after 72 hrs by CellTiter-Glo assay; assay type: functional; details: RS4-11, 72 h
MCF7 = test: Growth inhibition of human MCF7 cells after 72 hrs by CellTiter-Glo assay; assay type: functional; details: MCF7, 72 h
NCI-H82 = test: Growth inhibition of human NCI-H82 cells after 72 hrs by CellTiter-Glo assay; assay type: functional; details: NCI-H82, 72 h
[2] = Terminal half life in human liver microsomes by LC-MS/MS analysis; assay type: ADME, microsome; details: read-out: beta t1/2 (converted)
In short: (§1)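 Metabolic stability measured by incubating compound in human, rat, mouse, dog and monkey liver microsomes. Terminal t1/2 determined.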

[3] = Terminal half life in rat liver microsomes by LC-MS/MS analysis; assay type: ADME, microsome; details: read-out: beta t1/2 (converted); in short: as §1
[4] = Intrinsic clearance in rat liver microsomes by LC-MS/MS analysis; assay type: ADME, microsome; details: read-out: CLH
[5] = Terminal half life in mouse liver microsomes by LC-MS/MS analysis; assay type: ADME, microsome; details: read-out: beta t1/2 (converted); in short: as §1
[6] = Terminal half life in dog liver microsomes by LC-MS/MS analysis; assay type: ADME, Canis lupus familiaris, microsome; details: read-out: beta t1/2 (converted); in short: as §1
[7] = Intrinsic clearance in dog liver microsomes by LC-MS/MS analysis; assay type: ADME, Canis lupus familiaris, microsome; details: read-out: CLH
[8] = Terminal half life in cynomolgus monkey liver microsomes by LC-MS/MS analysis; assay type: ADME, Macaca fascicularis, microsome; details: read-out: beta t1/2 (converted); in short: as §1
[9] = Intrinsic clearance in cynomolgus monkey liver microsomes by LC-MS/MS analysis; assay type: ADME, Macaca fascicularis, microsome; details: read-out: CLH
MV4-11 [10] = test: Antitumor activity against human MV4-11 cells xenografted in nu/nu mouse assessed as tumor regression at 15 mg/kg, iv qd measured on day 21 relative to vehicle-treated control; assay type: functional
MV4-11 [11] = test: Antitumor activity against human MV4-11 cells xenografted in nu/nu mouse assessed as tumor regression at 30 mg/kg, iv qd measured on day 21 relative to vehicle-treated control; assay type: functional
Lymphocyte = test: Cytotoxicity against human lymphocytes assessed as decrease in cell viability after 72 hrs by MTT assay; assay type: cell-based
MV4-11 [12] = test: Induction of apoptosis in human MV4-11 cells assessed as late apoptotic cells at 0.2 uM after 24 hrs by annexin V-FITC/propidium iodide staining-based flow cytometric method (reference value: 2.54%); assay type: functional
MV4-11 [13] = test: Induction of apoptosis in human MV4-11 cells assessed as early apoptotic cells at 0.5 uM after 24 hrs by annexin V-FITC/propidium iodide staining-based flow cytometric method (reference value: 3.54%); assay type: functional
MV4-11 [14] = test: Induction of apoptosis in human MV4-11 cells assessed as late apoptotic cells at 0.5 uM after 24 hrs by annexin V-FITC/propidium iodide staining-based flow cytometric method (reference value: 2.54%); assay type: functional
MV4-11 [15] = test: Induction of apoptosis in human MV4-11 cells assessed as early apoptotic cells at 1 uM after 24 hrs by annexin V-FITC/propidium iodide staining-based flow cytometric method (reference value: 3.54%); assay type: functional
MV4-11 [16] = test: Induction of apoptosis in human MV4-11 cells assessed as late apoptotic cells at 1 uM after 24 hrs by annexin V-FITC/propidium iodide staining-based flow cytometric method (reference value: 2.54%); assay type: functional
MV4-11 [17] = test: Induction of apoptosis in human MV4-11 cells assessed as early apoptotic cells at 2 uM after 24 hrs by annexin V-FITC/propidium iodide staining-based flow cytometric method (reference value: 3.54%); assay type: functional
MV4-11 [18] = test: Cell cycle arrest in human MV4-11 cells assessed as accumulation at G0/G1 phase after 24 hrs by propidium iodide/BrdU staining-based flow cytometric method; assay type: functional
In short: (§2)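 Cells treated with compound for 24 h, then fixed. Double-stained with propidium iodide and BrdU for flow cytometric analysis of cell cycle distribution.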

HCT-116 = test: Cell cycle arrest in human HCT116 cells assessed as accumulation at G2/M phase at 0.1 to 1 uM after 24 hrs by propidium iodide/BrdU staining-based flow cytometric method; assay type: functional; in short: as §2
[19] = target: Receptor-type tyrosine-protein kinase FLT3 (Homo sapiens) (UniProt P36888); test: Inhibition of FLT3 phosphorylation in human MV4-11 cells at 0.02 to 1 uM after 24 hrs by Western blot analysis; assay type: cell-based
In short: (§3)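 MV4-11 cells treated with increasing concentrations of compound for 24 h. Lysates immunoblotted for phosphorylated FLT3, STAT5, ERK, AKT and Rb.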

[20] = target: Receptor-type tyrosine-protein kinase FLT3 (Homo sapiens) (UniProt P36888); test: Inhibition of FLT3 phosphorylation in human MV4-11 cells assessed as decrease in STAT5 phosphorylation at 0.02 to 1 uM after 24 hrs by Western blot analysis; assay type: cell-based; in short: as §3
[21] = target: Receptor-type tyrosine-protein kinase FLT3 (Homo sapiens) (UniProt P36888); test: Inhibition of FLT3 phosphorylation in human MV4-11 cells assessed as decrease in ERK phosphorylation at 0.02 to 1 uM after 24 hrs by Western blot analysis; assay type: cell-based; in short: as §3
[22] = target: Receptor-type tyrosine-protein kinase FLT3 (Homo sapiens) (UniProt P36888); test: Inhibition of FLT3 phosphorylation in human MV4-11 cells assessed as decrease in AKT phosphorylation at 0.02 to 1 uM after 24 hrs by Western blot analysis; assay type: cell-based; in short: as §3
Homo sapiens = species: Homo sapiens; test: Inhibition of CDK in human MV4-11 cells assessed as decrease in Rb phosphorylation at Ser807/811 after 24 hrs by Western blot analysis; assay type: cell-based; in short: as §3
MGC-803 = test: Growth inhibition of human MGC803 cells after 72 hrs by CellTiter-Glo assay; assay type: functional; details: MGC-803, 72 h

Chain of Receptor-type tyrosine-protein kinase FLT3 (Homo sapiens) (P36888 whole entry): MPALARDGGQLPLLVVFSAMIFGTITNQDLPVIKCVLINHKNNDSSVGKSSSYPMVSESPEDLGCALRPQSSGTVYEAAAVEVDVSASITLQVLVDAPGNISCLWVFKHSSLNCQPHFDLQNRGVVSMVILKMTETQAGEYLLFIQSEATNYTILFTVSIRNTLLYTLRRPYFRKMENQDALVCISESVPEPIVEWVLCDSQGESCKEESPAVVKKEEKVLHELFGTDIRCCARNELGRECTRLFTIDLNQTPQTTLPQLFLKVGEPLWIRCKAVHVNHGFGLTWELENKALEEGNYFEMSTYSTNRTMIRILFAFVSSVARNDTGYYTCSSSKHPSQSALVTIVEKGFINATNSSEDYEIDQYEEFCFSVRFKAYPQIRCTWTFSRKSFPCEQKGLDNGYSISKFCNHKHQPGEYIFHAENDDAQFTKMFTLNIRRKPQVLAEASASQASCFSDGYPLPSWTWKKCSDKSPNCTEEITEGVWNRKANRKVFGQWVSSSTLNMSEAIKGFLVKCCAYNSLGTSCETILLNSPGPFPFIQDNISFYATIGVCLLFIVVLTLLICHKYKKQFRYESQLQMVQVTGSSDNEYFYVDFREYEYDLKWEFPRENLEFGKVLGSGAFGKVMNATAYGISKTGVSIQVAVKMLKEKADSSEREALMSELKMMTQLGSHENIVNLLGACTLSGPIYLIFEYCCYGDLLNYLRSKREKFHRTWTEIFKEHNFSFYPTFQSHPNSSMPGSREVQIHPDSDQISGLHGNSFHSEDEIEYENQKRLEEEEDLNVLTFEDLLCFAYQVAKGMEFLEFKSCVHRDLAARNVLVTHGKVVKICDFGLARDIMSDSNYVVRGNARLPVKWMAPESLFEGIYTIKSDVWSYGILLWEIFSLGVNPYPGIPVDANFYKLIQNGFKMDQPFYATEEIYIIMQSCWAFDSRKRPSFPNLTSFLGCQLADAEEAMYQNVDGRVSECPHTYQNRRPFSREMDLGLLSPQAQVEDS
Chain of Cyclin-dependent kinase 4/cyclin D1 (P11802 whole entry): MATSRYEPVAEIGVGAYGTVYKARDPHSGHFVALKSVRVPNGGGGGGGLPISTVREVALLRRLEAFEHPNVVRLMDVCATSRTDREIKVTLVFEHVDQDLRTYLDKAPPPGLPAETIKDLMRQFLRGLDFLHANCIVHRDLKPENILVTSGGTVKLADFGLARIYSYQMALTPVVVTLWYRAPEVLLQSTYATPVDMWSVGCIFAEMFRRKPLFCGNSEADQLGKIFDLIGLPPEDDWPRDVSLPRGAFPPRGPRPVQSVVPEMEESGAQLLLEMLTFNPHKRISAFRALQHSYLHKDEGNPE
Chain of Cyclin-dependent kinase 4/cyclin D1 (P24385 whole entry, further chain): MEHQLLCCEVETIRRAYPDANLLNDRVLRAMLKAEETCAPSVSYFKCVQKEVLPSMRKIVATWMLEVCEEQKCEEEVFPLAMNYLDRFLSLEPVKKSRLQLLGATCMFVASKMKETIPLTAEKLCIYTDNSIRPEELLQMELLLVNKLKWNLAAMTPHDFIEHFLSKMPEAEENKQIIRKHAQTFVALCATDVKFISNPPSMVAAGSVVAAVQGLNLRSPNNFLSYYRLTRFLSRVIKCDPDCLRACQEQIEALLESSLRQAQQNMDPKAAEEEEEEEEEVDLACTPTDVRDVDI

Which IC50 (CDK2/Cyclin A1) does the source give for `CN1CCN(Cc2ccc(NC(=O)c3n[nH]cc3Nc3ncnc4[nH]ccc34)cc2)CC1` here?
Its IC50 is 0.00247 µM.

What about the IC50 [1] of the same compound?
The IC50 was 0.00085 µM.

What about the GI50 (RS4-11) of the same compound?
Its GI50 is 0.05 µM.

What about the GI50 (MCF7) of the same compound?
The GI50 was 2.84 µM.

What about the GI50 (NCI-H82) of the same compound?
Its GI50 is 0.11 µM.

And the half-life [2]?
Its half-life is 103 min.

And the half-life [3]?
The half-life was 61.9 min.

And the CLint scaled [4]?
The CLint scaled was 40.3 mL/min/kg.

What about the half-life [5] of the same compound?
The half-life was 39.6 min.

What about the half-life [6] of the same compound?
The half-life was 15.4 min.

What about the CLint scaled [7] of the same compound?
The CLint scaled was 129 mL/min/kg.

And the half-life [8]?
The half-life was 51.3 min.

And the CLint scaled [9]?
Its CLint scaled is 36.5 mL/min/kg.

What about the Activity (MV4-11 [10]) of the same compound?
The Activity was -6.11%.

What about the Activity (MV4-11 [11]) of the same compound?
The Activity was 78.95%.

And the IC50 (Lymphocyte)?
The IC50 was 0.492 µM.

And the Activity (MV4-11 [12])?
Its Activity is 9.33%.

What about the Activity (MV4-11 [13]) of the same compound?
Its Activity is 28.54%.

And the Activity (MV4-11 [14])?
The Activity was 13.44%.

And the Activity (MV4-11 [15])?
The Activity was 31.56%.

What about the Activity (MV4-11 [16]) of the same compound?
The Activity was 14.79%.

And the Activity (MV4-11 [17])?
Its Activity is 54.13%.

What about the Activity (MV4-11 [18]) of the same compound?
Its Activity is “Dose-dependent effect”.

What about the Activity (HCT-116) of the same compound?
Its Activity is “Active”.

And the inhibition [19]?
Its inhibition is “Active”.

And the inhibition [20]?
Its inhibition is “Active”.

And the inhibition [21]?
The inhibition was “Active”.

What about the inhibition [22] of the same compound?
The inhibition was “Active”.

And the inhibition (Homo sapiens)?
The inhibition was “Dose-dependent effect”.

What about the GI50 (MGC-803) of the same compound?
The GI50 was 0.37 µM.
